Assay results as given in ChEMBL document CHEMBL1142195, “A novel nonnucleoside analogue that inhibits human immunodeficiency virus type 1 isolates resistant to current nonnucleoside reverse transcriptase inhibitors” (Antimicrob Agents Chemother, 2007).

Legend:
Type in all cases: functional
[1] = tested on: Human immunodeficiency virus 1; assay: Antiviral activity against HIV1 isolate with RT 103N mutation relative to wild type
[2] = tested on: Human immunodeficiency virus 1; assay: Antiviral activity against HIV1 isolate with RT 101Q, 181C, 190A mutation relative to wild type
[3] = tested on: Human immunodeficiency virus 1; assay: Antiviral activity against HIV1 isolate with RT 181C, 190A mutation relative to wild type
Procedure, shortened: (§1)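 Mutant RT clones built in pNL4-3.Luc.R−E− reporter, VSV-G-pseudotyped, single-round infection of HeLa-JC53 cells (15,000/well, MOI 0.03) with 1:4 serial compound dilutions in DMEM (phenol red-free), 2% FBS, 0.2% final DMSO; 48 h at 37°C, 5% CO2; luciferase chemiluminescence read-out. Fold change in EC50 relative to wild-type virus; mean of two tests.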

[4] = tested on: Human immunodeficiency virus 1; assay: Antiviral activity against HIV1 isolate with RT 108I, 181C, 190A mutation relative to wild type; procedure, shortened: as §1
[5] = tested on: Human immunodeficiency virus 1; assay: Antiviral activity against HIV1 isolate with RT 103N, 108I, 181C, 190A mutation relative to wild type
[6] = tested on: Human immunodeficiency virus 1; assay: Antiviral activity against HIV1 isolate with RT 101E, 103N, 190A mutation relative to wild type
[7] = tested on: Human immunodeficiency virus 1; assay: Antiviral activity against HIV1 isolate with RT 238T mutation relative to wild type; procedure, shortened: as §1
[8] = tested on: Human immunodeficiency virus 1; assay: Antiviral activity against HIV1 isolate with RT 98G, 103N, 108I mutation relative to wild type; procedure, shortened: as §1
[9] = tested on: Human immunodeficiency virus 1; assay: Antiviral activity against HIV1 isolate with RT 103N, 181C mutation relative to wild type
[10] = tested on: Human immunodeficiency virus 1; assay: Antiviral activity against HIV1 isolate with RT 181V mutation relative to wild type; procedure, shortened: as §1
[11] = tested on: Human immunodeficiency virus 1; assay: Antiviral activity against HIV1 isolate with RT 100F mutation relative to wild type
[12] = tested on: Human immunodeficiency virus 1; assay: Antiviral activity against HIV1 isolate with RT 179T mutation relative to wild type; procedure, shortened: as §1
[13] = tested on: Human immunodeficiency virus 1; assay: Antiviral activity against HIV1 isolate with RT 101E, 108I, 181C, 190A mutation relative to wild type
[14] = tested on: Human immunodeficiency virus 1; assay: Antiviral activity against HIV1 isolate with RT 98G, 108I, 181C mutation relative to wild type; procedure, shortened: as §1
[15] = tested on: Human immunodeficiency virus 1; assay: Antiviral activity against HIV1 isolate with RT 188L mutation relative to wild type; procedure, shortened: as §1
[16] = tested on: Human immunodeficiency virus 1; assay: Antiviral activity against HIV1 isolate with RT 103N, 238T mutation relative to wild type; procedure, shortened: as §1
[17] = tested on: Human immunodeficiency virus 1; assay: Antiviral activity against HIV1 isolate with RT 98G, 103N mutation relative to wild type; procedure, shortened: as §1
[18] = tested on: Human immunodeficiency virus 1; assay: Antiviral activity against HIV1 isolate with RT 108I, 181C mutation relative to wild type; procedure, shortened: as §1
[19] = tested on: Human immunodeficiency virus 1; assay: Antiviral activity against HIV1 isolate with RT 103R, 179D mutation relative to wild type; procedure, shortened: as §1
[20] = tested on: Human immunodeficiency virus 1; assay: Antiviral activity against HIV1 isolate with RT 101Q mutation relative to wild type
[21] = tested on: Human immunodeficiency virus 1; assay: Antiviral activity against HIV1 isolate with RT 179D mutation relative to wild type; procedure, shortened: as §1
[22] = tested on: Human immunodeficiency virus 1; assay: Antiviral activity against HIV1 isolate with RT 230L mutation relative to wild type; procedure, shortened: as §1
[23] = tested on: Human immunodeficiency virus 1; assay: Antiviral activity against HIV1 isolate with RT 101E, 181C, 190S mutation relative to wild type
[24] = tested on: Human immunodeficiency virus 1; assay: Antiviral activity against HIV1 isolate with RT 101N, 103N mutation relative to wild type
[25] = tested on: Human immunodeficiency virus 1; assay: Antiviral activity against HIV1 isolate with RT 103N, 188L mutation relative to wild type
[26] = tested on: Human immunodeficiency virus 1; assay: Antiviral activity against HIV1 isolate with RT 101Q, 103N, 225H mutation relative to wild type
[27] = tested on: Human immunodeficiency virus 1; assay: Antiviral activity against HIV1 isolate with RT 101P, 103N mutation relative to wild type
[28] = tested on: Human immunodeficiency virus 1; assay: Antiviral activity against HIV1 isolate with RT 106A, 181C mutation relative to wild type; procedure, shortened: as §1
[29] = tested on: Human immunodeficiency virus 1; assay: Antiviral activity against HIV1 isolate with RT 98G, 188L mutation relative to wild type; procedure, shortened: as §1
[30] = tested on: Human immunodeficiency virus 1; assay: Antiviral activity against HIV1 isolate with RT 103N, 225H mutation relative to wild type; procedure, shortened: as §1
[31] = tested on: Human immunodeficiency virus 1; assay: Antiviral activity against HIV1 isolate with RT 103N, 108I, 238T mutation relative to wild type
[32] = tested on: Human immunodeficiency virus 1; assay: Antiviral activity against HIV1 isolate with RT 98G, 103N, 181C, 190A mutation relative to wild type; procedure, shortened: as §1
[33] = tested on: Human immunodeficiency virus 1; assay: Antiviral activity against HIV1 isolate with RT 101E, 181C, 190A mutation relative to wild type
[34] = tested on: Human immunodeficiency virus 1; assay: Antiviral activity against HIV1 isolate with RT 103N, 108I, 181C mutation relative to wild type
[35] = tested on: Human immunodeficiency virus 1; assay: Antiviral activity against HIV1 isolate with RT 179E mutation relative to wild type; procedure, shortened: as §1
[36] = tested on: Human immunodeficiency virus 1; assay: Antiviral activity against HIV1 isolate with RT 106A, F227L mutation relative to wild type; procedure, shortened: as §1
[37] = tested on: Human immunodeficiency virus 1; assay: Antiviral activity against HIV1 isolate with RT 98G mutation relative to wild type; procedure, shortened: as §1
[38] = tested on: Human immunodeficiency virus 1; assay: Antiviral activity against HIV1 isolate with RT 101E, 190A mutation relative to wild type
[39] = tested on: Human immunodeficiency virus 1; assay: Antiviral activity against HIV1 isolate with RT 190A mutation relative to wild type; procedure, shortened: as §1
[40] = tested on: Human immunodeficiency virus 1; assay: Antiviral activity against HIV1 isolate with RT 101P, 190A mutation relative to wild type
[41] = tested on: Human immunodeficiency virus 1; assay: Antiviral activity against HIV1 isolate with RT 190S mutation relative to wild type; procedure, shortened: as §1
[42] = tested on: Human immunodeficiency virus 1; assay: Antiviral activity against HIV1 isolate with RT 106I mutation relative to wild type; procedure, shortened: as §1
[43] = tested on: Human immunodeficiency virus 1; assay: Antiviral activity against HIV1 isolate with RT 101R, 103N mutation relative to wild type
[44] = tested on: Human immunodeficiency virus 1; assay: Antiviral activity against HIV1 isolate with RT 236L mutation relative to wild type; procedure, shortened: as §1
[45] = tested on: Human immunodeficiency virus 1; assay: Antiviral activity against HIV1 isolate with RT 103N, 106M mutation relative to wild type
[46] = tested on: Human immunodeficiency virus 1; assay: Antiviral activity against HIV1 isolate with RT 98G, 101E, 181C, 190A mutation relative to wild type; procedure, shortened: as §1
[47] = tested on: Human immunodeficiency virus 1; assay: Antiviral activity against HIV1 isolate with RT 103N, 108I, 190A mutation relative to wild type
[48] = tested on: Human immunodeficiency virus 1; assay: Antiviral activity against HIV1 isolate with RT 103Q mutation relative to wild type; procedure, shortened: as §1
[49] = tested on: Human immunodeficiency virus 1; assay: Antiviral activity against HIV1 isolate with RT 98G, 181C mutation relative to wild type; procedure, shortened: as §1
[50] = tested on: Human immunodeficiency virus 1; assay: Antiviral activity against HIV1 isolate with RT 103R, 179D, 188L mutation relative to wild type; procedure, shortened: as §1
[51] = tested on: Human immunodeficiency virus 1; assay: Antiviral activity against HIV1 isolate with RT 101Q, 181C mutation relative to wild type
[52] = tested on: Human immunodeficiency virus 1; assay: Antiviral activity against HIV1 isolate with RT 238N mutation relative to wild type; procedure, shortened: as §1
[53] = tested on: Human immunodeficiency virus 1; assay: Antiviral activity against HIV1 isolate with RT 103N, 188H mutation relative to wild type
[54] = tested on: Human immunodeficiency virus 1; assay: Antiviral activity against HIV1 isolate with RT 101H, 190A mutation relative to wild type
[55] = tested on: Human immunodeficiency virus 1; assay: Antiviral activity against HIV1 isolate with RT 101E mutation relative to wild type
[56] = tested on: Human immunodeficiency virus 1; assay: Antiviral activity against HIV1 isolate with RT 179D, 188L mutation relative to wild type; procedure, shortened: as §1

Structure (SMILES): NS(=O)(=O)c1ccc(NC(=O)CSc2nnc(Br)n2-c2ccc(C3CC3)c3ccccc23)c(Cl)c1
- Fold change [1]: 0.7
- Fold change [2]: >100
- Fold change [3]: >100
- Fold change [4]: >100
- Fold change [5]: >100
- Fold change [6]: 50
- Fold change [7]: 2.2
- Fold change [8]: 2.2
- Fold change [9]: 10
- Fold change [10]: 20
- Fold change [11]: 1.8
- Fold change [12]: 1.3
- Fold change [13]: >100
- Fold change [14]: 15
- Fold change [15]: 11
- Fold change [16]: 0.6
- Fold change [17]: 4.4
- Fold change [18]: 14
- Fold change [19]: 0.3
- Fold change [20]: 2.2
- Fold change [21]: 3.3
- Fold change [22]: 11
- Fold change [23]: >100
- Fold change [24]: 0.6
- Fold change [25]: 3.9
- Fold change [26]: 3.9
- Fold change [27]: 2.2
- Fold change [28]: 16
- Fold change [29]: >100
- Fold change [30]: 1.6
- Fold change [31]: 2.5
- Fold change [32]: 82
- Fold change [33]: >100
- Fold change [34]: 6.2
- Fold change [35]: 2.4
- Fold change [36]: >100
- Fold change [37]: 2.4
- Fold change [38]: 83
- Fold change [39]: 13
- Fold change [40]: 92
- Fold change [41]: 3.9
- Fold change [42]: 0.9
- Fold change [43]: 1.2
- Fold change [44]: 0.9
- Fold change [45]: 12
- Fold change [46]: 65
- Fold change [47]: 20
- Fold change [48]: 1.4
- Fold change [49]: 11
- Fold change [50]: >100
- Fold change [51]: 8.9
- Fold change [52]: 0.7
- Fold change [53]: 3.5
- Fold change [54]: 32
- Fold change [55]: 11
- Fold change [56]: >100

Structure (SMILES): Cc1ccnc2c1NC(=O)c1cccnc1N2C1CC1 [NEVIRAPINE]
- Fold change [1]: 51
- Fold change [2]: >100
- Fold change [3]: >100
- Fold change [4]: >100
- Fold change [5]: >100
- Fold change [6]: >100
- Fold change [7]: 100
- Fold change [8]: >100
- Fold change [9]: >100
- Fold change [10]: >100
- Fold change [11]: 2.4
- Fold change [12]: 0.5
- Fold change [13]: >100
- Fold change [14]: >100
- Fold change [15]: >100
- Fold change [16]: >100
- Fold change [17]: >100
- Fold change [18]: >100
- Fold change [19]: 1.3
- Fold change [20]: 2.8
- Fold change [21]: 4.2
- Fold change [22]: 46
- Fold change [23]: >100
- Fold change [24]: 32
- Fold change [25]: >100
- Fold change [26]: >100
- Fold change [27]: >100
- Fold change [28]: >100
- Fold change [29]: >100
- Fold change [30]: >100
- Fold change [31]: >100
- Fold change [32]: >100
- Fold change [33]: >100
- Fold change [34]: >100
- Fold change [35]: 1.9
- Fold change [36]: >100
- Fold change [37]: 5.9
- Fold change [38]: >100
- Fold change [39]: >100
- Fold change [40]: >100
- Fold change [41]: >100
- Fold change [42]: 1.1
- Fold change [43]: >100
- Fold change [44]: 0.5
- Fold change [45]: >100
- Fold change [46]: >100
- Fold change [47]: >100
- Fold change [48]: 1
- Fold change [49]: >100
- Fold change [50]: >100
- Fold change [51]: >100
- Fold change [52]: 1.9
- Fold change [53]: >100
- Fold change [54]: >100
- Fold change [55]: 42
- Fold change [56]: >100
